From ChEMBL document CHEMBL5647697, “Akt inhibition synergizes with polycomb repressive complex 2 inhibition in the treatment of multiple myeloma” (2019) come the findings set out here.

The subject of test [1] is OPM-2/BTZ. Put plainly: Downregulation of phospho-Rb protein expression in human OPM-2/BTZ cells incubated at 0.3 to 3 micromol/L for 48 hrs by Western blot analysis. Format: functional, cell-based. As to conditions: dose 0.3-3 µmol/L. In general terms: In western blotting, separated proteins are transferred to a membrane and probed.
Test [2] has as its system OPM-2/BTZ. The experiment in a line: Synergistic activity against human OPM-2/BTZ cells assessed as combination index preincubated in presence of 1.25 uM GSK126 for 72 hrs followed by compound addition at 2 uM incubated for 48 hrs by MTT assay. It is filed as functional. Background: Tetrazolium assays rely on reduction of a dye to a coloured formazan, in cell work by metabolically active cells.

Test [3] relates to NCI-H929. Put plainly: Induction of apoptosis in human NCI-H929 cells assessed as late apoptotic cells at 2 micromol/L incubated for 12 hrs by annexin V/PI staining based flow cytometry (reference value: […]%). The settings on record: dose 2 µmol/L. It is filed as functional. Background: A flow cytometer gives signals particle by particle.
Test [4] concerns NCI-H929. Put plainly: Upregulation of CDKN1B mRNA expression in human NCI-H929 cells at 1 micromol/L after 24 hrs by qRT-PCR analysis. It is filed as functional, cell-based. The settings on record: dose 1.0 µmol/L. The method, boiled down: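 Cells were exposed to 1 μmol/L TAS-117 for 24 h. mRNA of FOXO3, FOXO4, BIM and CDKN1B was measured by qRT-PCR in H929 cells. Fold change is relative to the untreated control after normalization to GAPDH. Data are SD of triplicates.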

In test [5] the test system is OPM-2/BTZ. The experiment in a line: Synergistic activity against human OPM-2/BTZ cells assessed as combination index preincubated in presence of 1.25 uM UNC1999 for 72 hrs followed by compound addition at 2 uM incubated for 48 hrs by MTT assay. It is filed as functional.
The subject of test [6] is MM1.S. The experiment in a line: Upregulation of EZH1 mRNA expression in human MM1.S cells transduced with EZH1 at 0.3 micromol/L after 24 hrs by qRT-PCR analysis relative to control. It is filed as functional, cell-based. As to conditions: dose 0.3 µmol/L. An outline of the steps: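 MM.1S cells were transduced with lentiviral shRNA against EZH1 or luciferase (shLuc control). Cells were then given graded TAS-117 for 24 h. EZH1 mRNA was measured by qRT-PCR and normalized to GAPDH.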

The test system of test [7] is MM1.S. The experiment in a line: Induction of apoptosis in human MM1.S cells assessed as necrotic cells at 2 micromol/L incubated for 12 hrs by annexin V/PI staining based flow cytometry (reference value: 0.17%). It is filed as functional. The settings on record: dose 2 µmol/L, at 2 µM.
Test [8] concerns MM1.S. Put plainly: Cytotoxicity against human MM1.S cells assessed as reduction in cell viability at 0.3125 to 10 micromol/L after 48 hrs by MTS assay. Format: functional, cell-based. As to conditions: dose 0.3125-10 µmol/L. An outline of the steps: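 Seven myeloma lines (MM.1S, H929, OPM2/BTZ among them) exposed to TAS-117 at increasing concentrations up to 10 μmol/L for 48 h. Viability read by MTS against an untreated control; mean ± SD of triplicates.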

Test [9] deals with OPM-2/BTZ. Put plainly: Downregulation of EZH2 mRNA expression in human OPM-2/BTZ cells at 3 micromol/L after 24 hrs by qRT-PCR analysis. It is filed as functional, cell-based. As to conditions: dose 3.0 µmol/L.
Test [10] concerns NCI-H929. Put plainly: Synergistic activity against human NCI-H929 cells assessed as combination index […] compound addition at 0.125 uM incubated for 48 hrs by MTT assay. It is filed as functional. An outline of the steps:
(§1)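 Cells were exposed to the EZH2/EZH1 inhibitor (UNC1999 or GSK126) for 72 h in total, with the Akt inhibitor added for the last 48 h. Viability was read by MTS assay relative to untreated control cells, in triplicate. The combination index for each dose pair came from isobologram analysis.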

Test [11] deals with OPM-2. Put plainly: Synergistic activity against human OPM-2 cells assessed as combination index preincubated in presence of 5 uM UNC1999 for 72 hrs followed by compound addition at 2.5 uM incubated for 48 hrs by MTS assay.
Test [12] has as its system OPM-2/BTZ. Put plainly: Upregulation of EZH1 mRNA expression in human OPM-2/BTZ cells at 0.03 to 3 micromol/L after 6 to 48 hrs by qRT-PCR analysis. The settings on record: dose 0.03-3 µmol/L, time 6-48 hrs.
Test [13] has as its system MM1.S. Put plainly: Downregulation of H3K27me3 levels in human MM1.S cells […] at 0.3 micromol/L after 48 hrs by Western blot analysis relative to control. The settings on record: dose 0.3 µmol/L. It is filed as functional, cell-based. An outline of the steps: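 MM.1S cells transduced with lentiviral shRNA against EZH1 or luciferase, then treated with TAS-117 at the indicated doses for 48 h. H3K27me3 immunoblot with H3 as loading control.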

For test [14], the system named is NCI-H929. The experiment in a line: Downregulation of EZH2 mRNA expression in human NCI-H929 cells at 0.3 to 3 micromol/L after 24 hrs by qRT-PCR analysis. Format: functional, cell-based. The settings on record: dose 0.3-3 µmol/L. The method, boiled down:
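MM.1S and H929 cells given TAS-117 at the indicated doses for 24 h. mRNA measured by RT-qPCR, fold change after normalization to GAPDH; SD of triplicates; significance versus untreated control.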

The test system of test [15] is OPM-2. The experiment in a line: Synergistic activity against human OPM-2 cells assessed as combination index preincubated in presence of 2.5 uM UNC1999 for 72 hrs followed by compound addition at 2.5 uM incubated for 48 hrs by MTT assay. It is filed as functional.
The target of test [16] is Serine/threonine-protein kinase AKT (Homo sapiens) (UniProt P31751+Q9Y243+P31749). Put plainly: Inhibition of Akt phosphorylation in human MM1.S cells at 0.3 to 5 micromol/L for 6 to 48 hrs by Western blot analysis. It is filed as cell-based. The settings on record: dose 0.3-5 µmol/L, time 6-48 hrs. The method, boiled down: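 MM.1S and H929 cells were treated with graded doses for 48 h, or with 5 μmol/L for the stated times. Lysates were immunoblotted, with GAPDH, total Akt and H3 as loading controls.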

Test [17] has as its system OPM-2/BTZ. The experiment in a line: Downregulation of CDK2 protein expression in human OPM-2/BTZ cells incubated at 0.3 to 3 micromol/L for 48 hrs by Western blot analysis. Format: functional, cell-based. The settings on record: dose 0.3-3 µmol/L.
Test [18] deals with MM1.S. Put plainly: Induction of apoptosis in human MM1.S cells assessed as live cells at 2 micromol/L incubated for 12 hrs by annexin V/PI staining based flow cytometry (reference value: 88.2%). Format: functional. As to conditions: dose 2 µmol/L, at 2 µM.
Test [19] relates to OPM-2/BTZ. The experiment in a line: Upregulation of p27 protein expression in human OPM-2/BTZ cells incubated at 0.3 to 3 micromol/L for 48 hrs by Western blot analysis. Format: functional, cell-based. As to conditions: dose 0.3-3 µmol/L.
Test [20] has as its system MM1.S. The experiment in a line: Downregulation of E2F1 protein expression in human MM1.S cells incubated at 0.3 to 3 micromol/L for 48 hrs by Western blot analysis. It is filed as functional, cell-based. The settings on record: dose 0.3-3 µmol/L. The method, boiled down:
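MM.1S and H929 cells given TAS-117 at the indicated doses for 48 h. Protein levels assessed by immunoblot.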

The test system of test [21] is MM1.S. Put plainly: Synergistic activity against human MM.1S cells assessed as combination index preincubated in presence of 1.25 uM GSK126 […] at 0.25 uM incubated for 48 hrs by […]. Format: functional. The method, boiled down: as §1
The subject of test [22] is OPM-2/BTZ. Put plainly: Downregulation of E2F1 protein expression in human OPM-2/BTZ cells incubated at 0.3 to 3 micromol/L for 48 hrs by Western blot analysis. It is filed as functional, cell-based. The settings on record: dose 0.3-3 µmol/L.
The subject of test [23] is NCI-H929. Put plainly: Cytotoxicity against human NCI-H929 cells transduced with EZH1 assessed as enhanced sensitivity at 0.156 to 2.5 micromol/L 48 hrs by MTS assay. It is filed as functional, cell-based. The settings on record: dose 0.156-2.5 µmol/L. An outline of the steps: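 MM.1S or H929 cells transduced with lentiviral shRNA against EZH1 or against luciferase (shLuc control), then given TAS-117 at the indicated doses for 48 h. Viability by MTS relative to untreated control; mean ± SD of triplicates; compared with shLuc.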

The test system of test [24] is OPM-2/BTZ. Put plainly: Synergistic activity against human OPM-2/BTZ cells assessed as combination index preincubated in presence of 5 uM GSK126 for 72 hrs followed by compound addition at 0.5 uM incubated for 48 hrs by MTT assay. It is filed as functional.

Active and inactive are the calls of the source. No cut-off for these calls is given here.

Sequence of Serine/threonine-protein kinase AKT (Homo sapiens) (P31749 whole entry, looked up): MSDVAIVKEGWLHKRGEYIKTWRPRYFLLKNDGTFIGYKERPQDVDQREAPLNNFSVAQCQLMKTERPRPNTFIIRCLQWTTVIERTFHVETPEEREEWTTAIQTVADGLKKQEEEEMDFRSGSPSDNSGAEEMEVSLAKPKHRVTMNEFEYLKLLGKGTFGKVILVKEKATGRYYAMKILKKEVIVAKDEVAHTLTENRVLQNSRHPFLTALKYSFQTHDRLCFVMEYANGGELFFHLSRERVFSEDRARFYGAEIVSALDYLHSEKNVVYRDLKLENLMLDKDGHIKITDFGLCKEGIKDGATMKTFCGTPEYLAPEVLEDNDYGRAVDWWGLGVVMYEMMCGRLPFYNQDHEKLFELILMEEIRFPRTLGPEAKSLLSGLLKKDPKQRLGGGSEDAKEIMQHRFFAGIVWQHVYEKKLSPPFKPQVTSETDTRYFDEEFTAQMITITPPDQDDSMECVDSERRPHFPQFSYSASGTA
Sequence of Serine/threonine-protein kinase AKT (Homo sapiens) (P31751 whole entry, looked up): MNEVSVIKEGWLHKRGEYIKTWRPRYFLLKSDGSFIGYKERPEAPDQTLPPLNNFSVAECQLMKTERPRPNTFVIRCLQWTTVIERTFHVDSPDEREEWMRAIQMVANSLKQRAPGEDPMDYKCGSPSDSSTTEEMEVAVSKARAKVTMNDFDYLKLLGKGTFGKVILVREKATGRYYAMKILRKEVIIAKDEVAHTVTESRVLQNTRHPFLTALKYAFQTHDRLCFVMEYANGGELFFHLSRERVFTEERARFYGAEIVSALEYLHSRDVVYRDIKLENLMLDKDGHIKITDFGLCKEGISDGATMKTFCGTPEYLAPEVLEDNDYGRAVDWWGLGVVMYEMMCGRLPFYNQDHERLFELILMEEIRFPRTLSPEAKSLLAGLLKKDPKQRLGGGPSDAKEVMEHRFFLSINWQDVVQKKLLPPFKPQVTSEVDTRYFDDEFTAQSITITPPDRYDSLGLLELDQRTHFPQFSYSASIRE
Sequence of Serine/threonine-protein kinase AKT (Homo sapiens) (Q9Y243 whole entry, looked up): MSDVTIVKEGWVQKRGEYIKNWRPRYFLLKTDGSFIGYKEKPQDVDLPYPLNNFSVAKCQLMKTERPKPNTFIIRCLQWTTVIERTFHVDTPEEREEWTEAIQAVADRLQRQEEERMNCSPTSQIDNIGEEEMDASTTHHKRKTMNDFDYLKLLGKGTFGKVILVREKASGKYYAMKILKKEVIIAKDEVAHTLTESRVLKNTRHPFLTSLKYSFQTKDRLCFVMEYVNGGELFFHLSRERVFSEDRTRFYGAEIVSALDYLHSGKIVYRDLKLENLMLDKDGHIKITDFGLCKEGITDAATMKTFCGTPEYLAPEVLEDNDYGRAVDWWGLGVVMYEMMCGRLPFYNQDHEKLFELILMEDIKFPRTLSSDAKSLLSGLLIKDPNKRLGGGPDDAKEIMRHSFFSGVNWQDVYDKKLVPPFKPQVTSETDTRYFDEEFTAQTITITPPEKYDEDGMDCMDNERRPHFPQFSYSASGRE

Take `C[C@]1(O)C[C@@](N)(c2ccc(-c3nc4n(c3-c3ccccc3)COc3ccncc3-4)cc2)C1` [PIFUSERTIB]: the result with OPM-2/BTZ [1], with NCI-H929 [4], in the test on MM1.S [6], with MM1.S [8], with OPM-2/BTZ [9] and with MM1.S [13] was Active. Further, the result with NCI-H929 [14], in the test with OPM-2/BTZ [17], with OPM-2/BTZ [19], with MM1.S [20], in the test on OPM-2/BTZ [22] and with NCI-H929 [23] was Active. Further, the CI with OPM-2/BTZ [2] turned out to be 0.203; with OPM-2/BTZ [5] it was 0.395; with NCI-H929 [10], 0.858; with OPM-2 [11] it was 5.53; in the test with OPM-2 [15], 2.79; in the test on MM1.S [21] it was 0.954. Also, the CI with OPM-2/BTZ [24] amounted to 1.112. Besides, the Activity in the test with NCI-H929 [3] was 3.42%; with MM1.S [7], 0.23%; in the test with OPM-2/BTZ [12] it was “Dose-Dependent Effect”; with MM1.S [18] it was 85.7%. Moreover, the inhibition entry in [16] is “Active”.
